Reference: ChEMBL document CHEMBL3813601, “Structure-Based Inhibitor Design for Evaluation of a CYP3A4 Pharmacophore Model” (J Med Chem, 2016)
One block for each compound: values may come before it.

Legend:
Assay type in all cases: ADME
Cytochrome P450 3A4 [1] = biological target: T1, Cytochrome P450 3A4 (Homo sapiens, UniProt P08684); assay: Binding affinity to C-terminal four-histidine tagged human CYP3A4delta3 to 24 residues expressed in Escherichia coli assessed as spectral dissociation constant by spectrophotometric method
In short: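 Equilibrium titration of CYP3A4 in 50 mM phosphate pH 7.4 with 20% glycerol and 1 mM DTT. Ligand added in small aliquots from DMSO stock, final DMSO <2%. Absorbance spectra recorded. Ks obtained from one- or two-site saturation fit of absorbance change versus ligand concentration.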

Cytochrome P450 3A4 [2] = biological target: T1, Cytochrome P450 3A4; assay: Binding affinity to C-terminal four-histidine tagged human CYP3A4delta3 to 24 residues expressed in Escherichia coli assessed as rate constant for first phase
In short: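 Stopped-flow mixing of 2 μM CYP3A4 with varied ligand concentrations, room temperature, 50 mM phosphate pH 7.4. Absorbance followed at 409–411 or 427–428 nm depending on ligand. Fast-phase rate constant taken at saturating ligand concentration.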

Cytochrome P450 3A4 [3] = biological target: T1, Cytochrome P450 3A4; assay: Binding affinity to C-terminal four-histidine tagged human CYP3A4delta3 to 24 residues expressed in Escherichia coli assessed as change in melting temperature at 10 uM by spectrophotometric method
Cytochrome P450 3A4 [4] = biological target: T1, Cytochrome P450 3A4; assay: Inhibition of C-terminal four-histidine tagged human CYP3A4delta3 to 24 residues expressed in Escherichia coli assessed as 7-benzyloxy-4-(trifluoromethyl)coumarin O-debenzylation pretreated 2 mins followed by NADPH addition by fluorometric method in presence of rat cytochrome P450 reductase
In short: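 Reconstituted system at room temperature in 100 mM phosphate pH 7.4 with catalase and superoxide dismutase (2 units/mL each). 1 μM CYP3A4 and 1 μM rat CPR preincubated 1 h at room temperature, then diluted 20-fold in assay buffer just before measurement. BFC (50 μM) and varying compound concentrations added 2 min before starting with 100 μM NADPH. O-debenzylation read fluorometrically; IC50 = half-maximal inactivation.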

T1 sequence (P08684 whole entry, the tested form may be a part): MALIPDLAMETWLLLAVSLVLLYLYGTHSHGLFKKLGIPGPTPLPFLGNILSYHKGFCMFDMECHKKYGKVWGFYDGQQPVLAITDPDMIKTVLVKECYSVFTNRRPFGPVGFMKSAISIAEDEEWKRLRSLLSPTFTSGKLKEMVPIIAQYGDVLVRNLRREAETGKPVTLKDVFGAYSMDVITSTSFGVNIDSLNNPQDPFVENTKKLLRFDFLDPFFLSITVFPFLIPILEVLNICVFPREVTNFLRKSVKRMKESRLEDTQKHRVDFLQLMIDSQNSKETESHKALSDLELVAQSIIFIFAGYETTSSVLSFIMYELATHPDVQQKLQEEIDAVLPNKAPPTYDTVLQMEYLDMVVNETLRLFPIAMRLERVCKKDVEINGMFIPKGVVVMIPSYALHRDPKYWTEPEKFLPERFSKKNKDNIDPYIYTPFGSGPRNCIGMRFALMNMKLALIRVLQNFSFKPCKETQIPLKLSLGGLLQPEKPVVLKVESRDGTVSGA

- K (Cytochrome P450 3A4 [2]): 20 s⁻¹
- deltaTm (Cytochrome P450 3A4 [3]): -0.2 °C
- IC50 (Cytochrome P450 3A4 [4]): 75 µM
Compound: CC(C)(C)OC(=O)NCCCCCC(=O)NCc1cccnc1

- Kd (Cytochrome P450 3A4 [1]): 10 µM
- K (Cytochrome P450 3A4 [2]): 0.8 s⁻¹
- deltaTm (Cytochrome P450 3A4 [3]): -0.2 °C
- IC50 (Cytochrome P450 3A4 [4]): 1000 µM
Compound: NCCCCCC(=O)NCc1cccnc1

The next lines start with the compound.

Compound: NCCc1cccnc1
- Kd (Cytochrome P450 3A4 [1]): 2500 µM
- K (Cytochrome P450 3A4 [2]): 0.6 s⁻¹
- deltaTm (Cytochrome P450 3A4 [3]): -0.1 °C
- IC50 (Cytochrome P450 3A4 [4]): 5000 µM

Compound: CC(C)(C)OC(=O)N[C@H](CSCCC(=O)NCc1cccnc1)CC1CCCCC1
- Kd (Cytochrome P450 3A4 [1]): 10 µM
- K (Cytochrome P450 3A4 [2]): 4 s⁻¹
- deltaTm (Cytochrome P450 3A4 [3]): -2 °C
- IC50 (Cytochrome P450 3A4 [4]): 30 µM

Compound: CC(C)(C)OC(=O)N[C@H](CSCCC(=O)NCc1cccnc1)Cc1ccccc1
- Kd (Cytochrome P450 3A4 [1]): 0.9 µM
- K (Cytochrome P450 3A4 [2]): 1.7 s⁻¹
- deltaTm (Cytochrome P450 3A4 [3]): -1 °C
- IC50 (Cytochrome P450 3A4 [4]): 0.52 µM

Compound: CC(C)(C)OC(=O)N[C@H](CSCCC(=O)NCc1cccnc1)Cc1c[nH]c2ccccc12
- Kd (Cytochrome P450 3A4 [1]): 0.5 µM
- K (Cytochrome P450 3A4 [2]): 8 s⁻¹
- deltaTm (Cytochrome P450 3A4 [3]): 0.2 °C
- IC50 (Cytochrome P450 3A4 [4]): 0.21 µM

Compound: c1ccncc1 [PYRIDINE]
- K (Cytochrome P450 3A4 [2]): 0.5 s⁻¹
- deltaTm (Cytochrome P450 3A4 [3]): 0 °C
